Dynein transport – blocks dynein driven cargo transport along microtubules | 3617.4 mouse cells, GR-EGFP nuclear translocation imaging; test concentration mostly 20 µM; stimulated with dexamethasone, 1 µM; stronger effect = lower value | z-score, hits read low | actives 0.47% (n = 220,000);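 active means plate z-score of nuclear minus cytoplasmic receptor signal below a set negative limit, without overly bright fluorescence or cell loss, cut at about -3.5 in these data, passing the limit was not always enough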;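 further: z-score of nuclear minus cytoplasmic ring GR-EGFP intensity difference per well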
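Also added – dexamethasone, 1.0 µM final · Buffer or medium – tet-free, stripped-serum medium · Schedule – induction 48 h, compound 1 h, agonist 30 min · Detection – formaldehyde fixation, Hoechst nuclear stain, 10x automated fluorescence imaging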
Autophagy mod – alters autophagy in cells; MEF GFP-LC3 puncta imaging; test concentration mostly 10 µM; calls only at 10 µM (by protocol); actives 0.98% (n = 190,000); AID 463193;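 active means percentage of spot-positive cells more than 3 SD above its plate mean, without a fluorescence outlier flag or 80% toxicity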;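 further: spot-positive cell cutoff set from DMSO-treated cells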
Hsp70 act – transcriptional activators of Hsp70. actives 0.04% (n = 200,000). activation, % at 10 µM. AID 1203. HeLa Hsp70 promoter luciferase reporter, luminescence; scaled: vehicle 0, proteasome-inhibitor control 100%;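 active means activation above the mean across all tested compounds plus 3 SD, cutoff set per campaign, cut at about 5.5% in these data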;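 further: 100% = MG132 at 30 µM as the positive control and 0% = DMSO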
MT stabilize HCS – microtubule stabilizers in HeLa cells; actives 0.83% (n = 200,000); HeLa tubulin immunostaining HCS, 24 h; share of cells brighter than vehicle mean+2SD; % tubulin-high responders, % at 10 µM;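 active means plate Z-score above 3 for both tubulin-high and condensed-nucleus cell shares, with cell loss under 80%, at 10 µM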;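 further: anti alpha tubulin signal scored within the nucleus-defined area of each cell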
bCat nuc transl – modulators of beta-catenin nuclear translocation; HeLa beta-catenin nuclear translocation, immunofluorescence imaging; nuclear translocation activity, % at 5 µM; actives 0.3% (n = 190,000); AID 1665;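 active means nuclear translocation activity above 50% at 5 µM, with a well cell count of 50 or more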;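 further: per-cell ratio of nuclear to cytoplasmic median beta-catenin stain intensity; plate controls were DMSO negative control for no effect and GSK-3 inhibitor IX positive control for full effect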
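System: HeLa cells, endogenous beta-catenin; compound dosing: 5 µM primary single dose, 0.1% DMSO, 0.02–20 µM confirmation series; incubation: 24 h compound exposure at 37°C, 5% CO2; signal: beta-catenin immunofluorescence imaging with DAPI; evaluation: % activation, nuclear-to-cytoplasmic median beta-catenin signal ratio per cell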
An asterisk follows results filed as active; i = inactive; · = no result shown; + = active, no number. Most compounds without a hit are left out; they make up all but 2.1% or so of the library.

SMILES	Dynein transport	Autophagy mod	Hsp70 act	MT stabilize HCS	bCat nuc transl
C/C=C\C=C\C(=O)N1CC2(CC(c3cccc(NC(=O)CC)c3)=NO2)C[C@H]1C(N)=O (stereo partly drawn)	-0.112	·	·	·	-2.2
Cc1c(N(C(=O)c2ccccn2)C2(C(=O)NC3CCCCC3)CCCCC2)c(=O)n(-c2ccccc2)n1C	1.28	i	-0.1	2.7	-0.9
O=C(c1cnn2c(C(F)(F)F)cc(-c3ccc4c(c3)OCO4)nc12)N1CCCCC1	1.13	i	-0.2	5.2	-0.2
N#CC1=C(N)Oc2ccc3ccc(O)cc3c2C1c1cccnc1 (stereo not drawn)	-1.19	i	-0.5	3.4	-2.9
CCOC(=O)c1c(CN2CCN(c3ccccc3)CC2)oc2ccc(O)cc12	0.474	i	-0.4	12.6*	3.0
CCOCCCn1c(C)nc2c(c1=O)c1nc3ccccc3nc1n2-c1ccc2c(c1)OCCO2	-0.494	·	·	·	-0.7
Cc1ccc(CNC(=O)Cc2ccc(-c3ccccc3)cc2)cc1	1.16	i	-0.1	16.0	·
CCOC(=O)N1CCC(n2c(=S)[nH]c3cc(OCC)c(OCC)cc3c2=O)CC1	0.454	+	-0.5	2.3	·
C=C1C(=O)O[C@@H]2C[C@@H](C)[C@@H]3C=CC(=O)[C@@]3(C)[C@@H](OC(C)=O)[C@H]12	-3.62*	·	·	·	-1.0
Cc1ccc(CC(=O)NCc2ccc(F)cc2)cc1	-0.156	i	0.1	24.6*	13.0
C/C(CCN1CCCCc2nc(C)c(C)cc21)=N\O[C@@H](C)CN1CCCCc2nc(C)c(C)cc21	0.408	i	-0.2	4.3	·
O=C1CC(c2cc(F)ccc2F)c2cc3c(cc2N1)CCC3 (stereo not drawn)	2.43	i	-0.1	14.4*	-1.0
COc1ccc(-c2c(=O)n(OCc3ccccc3[N+](=O)[O-])c3ccccc3[n+]2[O-])c(OC)c1	1.2	i	-0.4	5.6	-2.9
O=C(CNC(=O)c1ccco1)N/N=C/c1cccs1	-0.263	·	·	·	0.7
Cc1nc([N+](=O)[O-])c(C(=O)OCc2ccccc2Br)n1C	-1.45	i	0.1	3.8	0.4
COc1ccccc1N1CCN(c2cc(=O)n(Cc3ccc(F)cc3)c(=O)[nH]2)CC1	-0.887	·	-0.2	21.8*	1.4
Cc1ccc(S(=O)(=O)N(C(=O)c2ccncc2)c2ccc(OC(=O)c3ccncc3)c3ccccc23)c(C)c1	-2.49	i	-0.3	1.4	-3.0
COc1ccc(S(=O)(=O)N2c3cc(Cl)ccc3Oc3nc4ccccc4nc32)cc1	0.388	+	0.1	12.6	-0.9
CO/N=C\CC(=O)Nc1ccc(Cl)c(Cl)c1	-0.761	i	0.6	25.6*	49.2
Cc1ccc(N=Cc2nc(/C=C/c3cccc([N+](=O)[O-])c3)oc2O)cc1	-0.108	+	-0.1	2.0	1.9
C=CCN(C(=O)C1=NN(C2CCS(=O)(=O)C2)C(=O)CC1)c1nc(-c2ccc([N+](=O)[O-])cc2)cs1 (stereo not drawn)	2.02	+	0.1	1.6	-1.0
O=C(NC1CCN(C(=O)N2c3ccccc3Sc3ccccc32)CC1)c1ccccc1Cl	-0.642	i	0.8	2.0	-1.8
O=C1OC(C(=O)NCc2ccccc2)Cc2ccccc21 (stereo not drawn)	0.021	i	-0.2	2.4	0.8
Cc1ccc(Nc2cc(C)nc(NCc3ccccc3)n2)cc1	-0.0533	i	-0.3	30.1*	-0.5
Cc1ccc(N2C(=O)c3cccc4c([N+](=O)[O-])ccc(c34)C2=O)c2cccnc12	1.75	·	·	·	51.7*
SMILES	Dynein transport	Autophagy mod	Hsp70 act	MT stabilize HCS	bCat nuc transl
CN(C)CCN(C(=O)/C=C/c1cccs1)c1nc2c(F)cc(F)cc2s1	-1.39	i	-0.3	21.3*	·
CC(SCC(=O)NC12CC3CC(CC(C3)C1)C2)C(=O)O (stereo not drawn)	0.459	i	-0.5	1.9	-1.3
CC1(c2nnc(-c3ccccc3)o2)CC(c2ccncc2)=NO1 (stereo not drawn)	-0.47	·	·	·	-0.7
CCn1c(=O)cc(SCC(=O)NCCCN2CCN(c3ccccc3F)CC2)c2ccccc21	0.336	+	-0.4	3.8	2.7
O=C(Nc1ccc(Br)cn1)c1cccc2c1-c1ccccc1C2=O	1.43	i	0.0	36.3*	1.0
CS(=O)(=O)N1CCN(C(=O)COc2ccccc2)CC1	2.26	+	-0.2	2.6	-1.2
Cc1cccc(NC2=C/C(=N/S(=O)(=O)c3cccs3)c3ccccc3C2=O)c1	-0.336	i	-0.3	37.6	-2.0
CCOC(=O)C1=c2/c(=C/c3ccncc3)c(N)c(C(=O)OC)n2C(=O)C(c2ccncc2)S1 (stereo not drawn)	1.61	i	0.1	1.8	-1.9

Compound activity from PubChem.
